# Bioassay records: PubChem BioAssay, several laboratories
# Hits are enriched below; roughly 6% of the tested compounds scored in any of these assays.
# Lung fibro prol – blocks proliferation of human lung fibroblasts. LL 47 human lung fibroblast viability, ATP luminescence; active compounds read low. viability, % at 10 µM. hit rate 1.1% among 85,000;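 active = viability at or below 50% in the single dose screen; inactive = viability above 50%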;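 note: compound exposure lasted 72 h before the ATP readout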
#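 Test system: LL 47 human lung fibroblasts / Incubation: 72 h compound exposure at 37 °C after overnight plating / Technique: luminescent ATP detection, CellTiter-Glo / Compound dosing: 0.1% DMSO in all compound wells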
# Jurkat viability – cytotoxic compounds reducing Jurkat cell viability; Jurkat E6.1 viability, ATP luminescence, 48 h; inhibition, % at 4 µM; hit rate 1.2% among 56,000;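 active = inhibition above the mean inhibition of all tested compounds plus 3 SD, cut at about 28% in these data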
# H69AR growth 86K – blocks growth of human H69AR lung tumor cells; H69AR lung tumor viability, ATP luminescence, 72 h; active compounds read low; viability, % at 10 µM; hit rate 6% among 85,000;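 active = viability at or below 40%; inactive = viability above 40%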;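 note: multidrug resistant small cell line overexpressing MRP-1 efflux transporter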
# F-actin modifier – alters cytoskeleton assembly in HUVEC cells | HUVEC TNFa F-actin phalloidin imaging, high content | hit rate 0.18% among 91,000 | inhibition, % at 2 µM;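 active = inhibition above the batch mean plus 3 SD and confirmed as a hit by visual image inspection, cut at about 30% in these data, passing the limit was not always enough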
# Pyk2 oligo antag – blocks oligomerization of human Pyk2 in cells | Q14289 | Q293 cells, Pyk2 FERM NanoBiT luminescence; active compounds read low | z-score (the deposit names both 25 µM and 10 µM) | hit rate 0.83% among 99,000 | AID 1347419;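 active = Z-score of -3 or lower, scaled per plate to the spread of control and sample wells; inactive = z-score above -3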;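 note: negative z-score means lost luminescence so less FERM oligomerization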
# Target sequence (Q14289 whole entry, looked up): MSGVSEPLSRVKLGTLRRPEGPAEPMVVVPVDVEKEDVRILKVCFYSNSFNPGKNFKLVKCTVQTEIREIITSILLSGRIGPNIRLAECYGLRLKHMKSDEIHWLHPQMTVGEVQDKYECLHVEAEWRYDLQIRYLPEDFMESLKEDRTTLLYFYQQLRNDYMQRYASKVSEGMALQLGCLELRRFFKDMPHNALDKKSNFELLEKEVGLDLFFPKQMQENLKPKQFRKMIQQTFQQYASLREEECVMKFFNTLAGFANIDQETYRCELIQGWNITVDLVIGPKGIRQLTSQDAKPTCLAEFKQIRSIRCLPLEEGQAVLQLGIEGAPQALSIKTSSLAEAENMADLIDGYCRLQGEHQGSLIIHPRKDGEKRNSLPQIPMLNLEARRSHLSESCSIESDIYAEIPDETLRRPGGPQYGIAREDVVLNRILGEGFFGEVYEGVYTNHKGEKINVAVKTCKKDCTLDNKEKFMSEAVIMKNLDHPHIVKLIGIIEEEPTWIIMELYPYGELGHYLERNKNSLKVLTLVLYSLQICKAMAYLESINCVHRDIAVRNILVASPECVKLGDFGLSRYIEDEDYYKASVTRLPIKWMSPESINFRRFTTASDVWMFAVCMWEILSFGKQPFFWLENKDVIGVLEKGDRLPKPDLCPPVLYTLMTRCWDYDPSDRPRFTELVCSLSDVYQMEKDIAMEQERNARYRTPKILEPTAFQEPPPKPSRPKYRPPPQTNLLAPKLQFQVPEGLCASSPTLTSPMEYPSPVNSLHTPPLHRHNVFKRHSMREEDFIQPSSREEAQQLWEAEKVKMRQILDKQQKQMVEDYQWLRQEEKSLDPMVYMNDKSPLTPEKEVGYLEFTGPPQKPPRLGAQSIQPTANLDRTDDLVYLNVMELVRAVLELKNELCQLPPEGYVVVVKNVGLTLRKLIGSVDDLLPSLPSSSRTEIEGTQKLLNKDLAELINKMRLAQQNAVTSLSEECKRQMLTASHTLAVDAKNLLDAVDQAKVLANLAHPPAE
# HUVEC inhibit – blocks proliferation of human endothelial cells | HUVEC proliferation, CellTiter-Glo luminescence, 72 h; active compounds read low | viability, % at 10 µM (by protocol) | hit rate 1.1% among 86,000;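 active = viability at or below 30%; inactive = viability above 30%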
# Numbers stand for hits; 0 = inactive; - = not tested or not shown.
SMILES,Lung fibro prol,Jurkat viability,H69AR growth 86K,F-actin modifier,Pyk2 oligo antag,HUVEC inhibit
O=C(c1ccccc1Nc1ccc(SC(F)F)cc1)N1CCCCC1,0,-,0,0,0,0
Cc1ccc(C2CC2C(=O)NNC(=S)Nc2cccc(Cl)c2)cc1 (centres undefined),0,-,17,0,0,0
Cc1cccc(-n2ncc3c(NCc4ccco4)ncnc32)c1,0,-,26,-,0,0
CCCCNC(=O)c1sc(=S)n2c1[nH]c(=O)c1ccccc12,0,0,26,0,0,0
Cc1onc(-c2c(Cl)cccc2Cl)c1C(=O)NCCN1CCOCC1,0,0,0,0,0,0
N#Cc1c(-c2ccco2)cc(-c2ccccn2)nc1N,0,0,35,0,0,0
CCCNc1nc2c(c(=O)n(C)c(=O)n2C)n1CCC(C)C,0,33,0,0,0,0
CCCCCc1c(O)nc(SCC(=O)O)[nH]c1=O,-,-,0,0,-,0
CCOc1ccc2nc(Nc3nc(CSc4nnnn4-c4ccccc4)cc(=O)[nH]3)nc(C)c2c1,0,-,4.5,0,0,0
Cc1cc(C)n(C(C)n2nc(C)cc2C)n1,-,0,-,0,0,-
Cn1c(C(C#N)C(=O)c2sc3ccccc3c2Cl)nc2ccccc21 (centres undefined),0,0,17.1,0,0,0
CCN1C(=O)C(O)(CC(=O)c2cc(C)ccc2C)c2ccccc21 (centres undefined),0,0,0,0,0,0
Cc1nc(N2CCC3(CC2)OCCO3)c2nnn(Cc3ccccc3F)c2n1,0,-,35,0,0,0
O=C(/C=C(\O)c1ccc(Cl)cc1)C(=O)NNC(=O)C(O)(c1ccccc1)c1ccccc1,0,-,24.0,0,0,0
Cn1c(=O)n(C)c2cc(NS(=O)(=O)c3ccc4c(c3)CCCC4)ccc21,0,39,0,0,0,0
COc1cccc(NC(=O)Cn2c(=O)c3c(ncn3Cc3ccccc3)n(Cc3ccccc3)c2=O)c1,0,-,0,0,0,0
CCCCCOC(=O)Cn1c(SCC(=O)Nc2ccccc2)nc2c1c(=O)[nH]c(=O)n2C,0,0,32,0,0,0
CCN(CC)c1nc2ccccc2c(N)c1-c1ccccc1,0,-,39,0,0,0
Cc1c(NC(=O)c2cc3nc(-c4ccccc4)cc(C)n3n2)c(=O)n(-c2ccccc2)n1C,0,0,0,0,0,0
Cc1ccc2[nH]c(-c3ccccc3)cc(=O)c2c1,0,98.4,33.1,0,-,0
COc1ccc(CN(Cc2cc3cc4c(cc3[nH]c2=O)OCO4)C(=O)NC2CCCCC2)cc1,-,0,-,0,0,-
CC(=O)Nc1ccc(Cl)cc1C(=O)O,0,0,0,0,0,0
CCOC(=O)N1CCN(C(=O)c2cn(CCOC)c(=O)c3c2c2ccccc2n3C)CC1,0,0,0,0,0,0
CCCCNC(=O)COC(=O)c1ccc(NS(=O)(=O)c2ccc3c(c2)OCCO3)cc1,-,-,-,0,0,-
COc1cccc(OCC(=O)NNC(=O)C(=O)N2CCCC2)c1,-,-,-,-,0,-
SMILES,Lung fibro prol,Jurkat viability,H69AR growth 86K,F-actin modifier,Pyk2 oligo antag,HUVEC inhibit
CCOC(=O)c1c(C)[nH]c(C(=O)COC(=O)c2ccccc2NC(=O)c2ccco2)c1C,0,0,18.0,0,0,0
CCOC(=O)CN(C(=O)CSc1nnc2c(n1)[nH]c1ccc(OC)cc12)c1ccc(F)cc1,0,0,0,-,0,0
O=C(OCC#CCSc1nnc(-c2cccc3ccccc23)o1)c1ccco1,0,-,30,0,0,0
CC(NC(=O)c1cc(-c2ccc(Br)cc2)on1)c1ccccc1 (centres undefined),0,0,22,0,0,0
Clc1ccccc1N/N=C/c1ccc2c(c1)OCO2,-,-,-,-,0,-
O=C(OCc1ccccc1)C1=[N+]([O-])OC(C(=O)OCc2ccccc2)C1c1c[nH]c2ccccc12 (centres undefined),0,-,5.6,0,0,0
CCOC(=O)C1CCCN(Cc2ccccc2C)C1 (centres undefined),0,0,0,-,0,0
COC(=O)c1ccc(NC(=O)c2cccc(Cl)c2)o1,-,-,-,0,0,-
Cc1cc(NC(=O)CN2CCc3ccccc3C2)nc2c1c(=O)oc1ccccc12,0,0,27.9,-,-,0
O=C(Nc1ncc2c(n1)CC(c1ccco1)CC2=O)c1ccccc1 (centres undefined),0,0,0,0,0,0
CCOC(=O)c1c2c(n(C)c1C)C(=O)C(=O)c1ccc(Br)cc1-2,3.0,-,1.6,0,-3.5,3.3
CCOC(=O)C1=C(c2ccccc2)NC(SCC(=O)Nc2ccc(C)cc2)=C(C#N)C1c1ccco1 (centres undefined),0,0,0,0,-4.3,0
c1ccc(Cn2nnc3c(NCc4ccc5c(c4)OCO5)nc(C4CC4)nc32)cc1,0,0,0,0,0,0
COc1ccc2c(c1OC)C(=O)N(C(C)C(=O)O)C2=O (centres undefined),0,0,0,0,0,0
CCn1cc(C(=O)NCc2cccnc2)c(=O)c2cc(F)c(N3CCN(C(=O)c4ccco4)CC3)cc21,0,-,35,0,0,0
CCOC(=O)c1nn(-c2ccccc2)c(-c2ccccc2)c1C(=O)c1ccccc1,-,-,-,-,-3.5,-
CCN(CCCn1c(SCC#N)nc2ccccc2c1=O)c1ccccc1,0,0,0,0,0,0
CC(=O)Oc1ccc2ccccc2c1C(NC(=O)Cc1ccccc1)c1ccccc1Cl (centres undefined),-,-,-,0,-4.4,-
Cn1cc(/C=N/n2cnc3scc(-c4ccccc4)c3c2=O)c2ccccc21,0,40.6,28.3,0,0,0
CN1C(=O)C(O)(CC(=O)c2ccc(F)cc2)c2cc(Br)ccc21 (centres undefined),0,0,25,-,-,0
O=C(CC1(O)C(=O)N(Cc2ccc3c(c2)OCO3)c2ccccc21)c1ccccc1 (centres undefined),-,0,14,0,0,0
COc1cc2c3c(c1)C1(C(=O)N3C(C)(C)C=C2C)C(C#N)=C(N)Oc2cc(O)ccc21 (centres undefined),0,0,0,-,0,0
Clc1ccc(N=c2ssnc2Cl)cc1,0,-,1.9,0,0,0
Oc1ccc(-n2cnnn2)cc1,0,-,0,0,0,0
Cc1ccc(/C=N/Nc2ncc(Cl)cc2Cl)s1,47,-,0,0,0,0
SMILES,Lung fibro prol,Jurkat viability,H69AR growth 86K,F-actin modifier,Pyk2 oligo antag,HUVEC inhibit
Cc1ccccc1Nc1nc(N)nc(CSc2nnc(-c3ccccc3)n2C)n1,0,-,0,0,0,0
COC(=O)c1cnn(C(=O)c2cc(OC)ccc2Br)c1N,0,0,0,0,0,0
Cc1cccc(-n2ncc3c(NCc4cccs4)ncnc32)c1,0,0,0,0,0,0
COc1cc2c(cc1NC(=O)CSc1nc3ccccc3[nH]1)oc1ccccc12,-,-,-,0,0,-
O=C(Nc1nnc(C2CC2)o1)c1ccc(S(=O)(=O)N2CCCc3ccccc32)cc1,0,102,18,0,-,0
CCOC(=O)N1CC=C2C(C#N)=C(N)C(C#N)(C#N)[C@H](c3ccc(OC(C)C)c(OCC)c3)[C@H]2C1,0,0,37,0,0,0
CCOC(=O)c1cccc(NC(=O)CN(c2ccc(C)cc2)S(=O)(=O)c2c(C)n[nH]c2C)c1,0,0,0,0,-3,0
COc1ccc(N/C(N)=N/c2nc(CSc3ccc(C)cc3)cc(=O)[nH]2)cc1,0,0,0,-,0,0
COc1ccc(NC(=O)CSc2nc3c(c(=O)n2-c2ccccc2)SCC3)c(OC)c1,0,-,8.2,-,0,0
Fc1ccc(CNc2ncnc3c2cnn3-c2ccccc2)cc1,0,0,37,0,0,0
CC1CCN(CCCNC(=O)c2ccc(CSCc3cccc(Cl)c3)o2)CC1,0,-,0,0,0,0
Cc1ccc(NC(=O)CSC2=C(C#N)C(c3ccco3)C3=C(CC(C)(C)CC3=O)N2)cc1 (centres undefined),0,0,0,0,-3.4,0
